According to paper PMC5909973 (ChemMedChem, 2017):

Tests used:
human FPR1 [1] = target: T1, human FPR1 (Homo sapiens, UniProt P21462); experiment: Ca2+ mobilization; format: cell-based; conditions: for Ca+2 mobilization FPR1-HL60 efficacy: normalized to 5 nM fMLF = 100%
T1 sequence (P21462 1-350): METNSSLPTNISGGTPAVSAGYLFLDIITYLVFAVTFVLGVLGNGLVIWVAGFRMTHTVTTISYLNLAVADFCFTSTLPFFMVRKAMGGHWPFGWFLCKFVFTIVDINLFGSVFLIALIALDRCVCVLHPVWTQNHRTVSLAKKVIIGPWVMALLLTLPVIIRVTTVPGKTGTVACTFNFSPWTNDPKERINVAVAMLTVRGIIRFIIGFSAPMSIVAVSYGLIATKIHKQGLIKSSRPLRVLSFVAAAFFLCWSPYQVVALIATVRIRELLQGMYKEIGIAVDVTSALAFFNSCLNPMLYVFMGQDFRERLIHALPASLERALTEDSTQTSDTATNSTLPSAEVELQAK
Outline: (§1)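 FPR1- or FPR2-stably transfected HL-60 cells were kept in RPMI 1640 with 10% FCS and G418. Cells were loaded with Fluo-4 AM (1.25 µg/mL final) for 30 min at 37 °C in the dark, then put in HBSS with Ca²⁺/Mg²⁺ at 2×10⁵ cells/well. After test compound addition, fluorescence (ex 485/em 538 nm) was read every 5 s for 240 s at room temperature. Peak change over baseline was normalized to 5 nM fMLF (FPR1) or 5 nM WKYMVM (FPR2). Runs were in triplicate, with EC50 from nonlinear regression of 5–6 points.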

N9 cells = experiment: MTT cytotoxicity assay in N9 cells; format: cell-based; conditions: Mus musculus, N9, 24 h, read-out: MTT EC50
Outline: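 Murine N9 microglia were grown in IMDM with 5% FBS and 2 mM glutamine at 37 °C in 5% CO₂, and seeded at 20,000 cells/well. Next day, test compound was added at 5–6 concentrations (10⁻⁸–10⁻⁴ M) in triplicate, with a DMSO vehicle control. After 24 h, MTT (0.5 mg/mL) was added for 3–4 h at 37 °C. Formazan was dissolved in DMSO/EtOH 1:1 and read at 570 and 630 nm. EC50 came from a nonlinear fit of percent absorbance change against log concentration.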

human FPR2 [2] = target: T2, human FPR2 (Homo sapiens, UniProt P25090); experiment: Ca2+ mobilization; format: cell-based; conditions: for Ca+2 mobilization FPR2-HL60 efficacy: normalized to 5 nM WKYMVM = 100%
T2 sequence (P25090 1-351): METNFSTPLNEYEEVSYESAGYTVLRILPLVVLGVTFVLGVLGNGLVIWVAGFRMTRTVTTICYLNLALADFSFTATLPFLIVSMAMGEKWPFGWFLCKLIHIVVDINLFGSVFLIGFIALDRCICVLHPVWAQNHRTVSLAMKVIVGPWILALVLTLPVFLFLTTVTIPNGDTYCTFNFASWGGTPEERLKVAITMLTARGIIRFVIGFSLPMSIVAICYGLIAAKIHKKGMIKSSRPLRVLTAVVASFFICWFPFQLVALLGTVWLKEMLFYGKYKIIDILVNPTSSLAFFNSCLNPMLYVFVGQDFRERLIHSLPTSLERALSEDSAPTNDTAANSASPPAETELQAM
Outline: as §1

[3] = tested on: mouse microglial N9 cells; experiment: ROS production in LPS-stimulated N9 cells; format: cell-based; conditions: for reduction in cellular ROS level (dose dependence): N9 cells stimulated with LPS, 0.1 and 1 μM; for reduction in ROS production: N9 cells, 24 h co-incubation with LPS, compound 0.1 μM, p<0.05
Outline: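 N9 microglia seeded at 25,000 cells/well; after 3–4 h, LPS 300 ng/mL added alone or with test compound (0.1 or 1 μM), then 24 h at 37 °C. H2DCF-DA (10 μM final) added for 30 min, wells washed 3× in ice-cold PBS, read in saline at ex 480/em 520 nm. Increase over basal fluorescence; mean ± standard error, ≥3 biological replicates; one-way ANOVA with paired two-tailed t-tests, p<0.05.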

human FPR2 [4] = target: T2, human FPR2; format: cell-based; conditions: for Ca+2 mobilization FPR2-HL60 max. inhibition: desensitization, pretreatment, then WKYMVM 5 nM
Outline: (§2)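 Fluo-4-loaded transfected HL-60 cells in HBSS⁺ were pretreated with DMSO vehicle or graded test compound concentrations while Ca²⁺ flux was monitored. The same wells were then challenged with 5 nM fMLF (FPR1 cells) or 5 nM WKYMVM (FPR2 cells). The second Ca²⁺ response (ex 485/em 538 nm, every 5 s for 240 s, room temperature) was taken as the measure of desensitization. Each compound was run in triplicate, with dose-response curves fitted by nonlinear regression.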

[5] = ROS scavenging in cell-free non-enzymatic O2·−-generating system; conditions: concentrations up to 20 μM; data not shown
Outline: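 Superoxide generated non-enzymatically from phenazine methosulfate plus NADH in 0.05 M phosphate buffer, pH 7.5, with or without test compound. Detection by NBT reduction to monoformazan, followed at 560 nm and 25 °C on a plate spectrophotometer. The rate of absorbance change was taken as the read-out.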

human FPR1 [6] = target: T1, human FPR1; experiment: Desensitization: inhibition of fMLF-induced Ca2+ mobilization in FPR1-HL60 cells; format: cell-based
Outline: as §2

FPR2 [7] = conditions: cited from earlier work
FPR2 [8] = conditions: FPR2 agonist WKYMVm; cited from earlier work
ear edema = conditions: cited from earlier work
FPR2 [9] = conditions: read-out: Ki value at FPR2; cited from earlier work
FPR2 [10] = conditions: read-out: FPR2 desensitization IC50; cited from earlier work

SMILES | Ca+2 mobilization FPR1-HL60 efficacy (human FPR1 [1]) [%] | EC50 (N9 cells) [nM] | Ca+2 mobilization FPR2-HL60 efficacy (human FPR2 [2]) [%] | reduction in cellular ROS level (dose dependence) [3] | reduction in ROS production [3] | Ca+2 mobilization FPR2-HL60 max. inhibition (human FPR2 [4]) [%] | direct ROS scavenging activity [5] | further results
COc1ccc(NC(=O)N[C@H](Cc2ccc(O)cc2)C(=O)NCC2(c3ccccc3)CC2)cc1 [(R)-25, (R)-3-(4-Hydroxyphenyl)-2-[3-(4-methoxyphenyl)ureido]-N-[(1-phenylcyclopropyl)methyl]propanamide] | 55 | > 100000 | 90 | dose-dependent reduction in cellular ROS level | statistically significant reduction in ROS production | 75 | none of the tested compounds demonstrated ROS scavenging activity | –
O=C(Nc1ccc(Br)cc1)N[C@H](Cc1ccc(O)cc1)C(=O)NC1CCCCNC1=O (stereo partly drawn) [(2R)-46, (2R)-2-[3-(4-Bromophenyl)ureido]-3-(4-hydroxyphenyl)-N-(2-oxoazepan-3-yl)propanamide] | 110 | > 100000 | 140 | dose-dependent reduction in cellular ROS level | statistically significant reduction in ROS production | 100 | none of the tested compounds demonstrated ROS scavenging activity | EC50 (human FPR1 [1]): 820 ± 370 nM; EC50 (human FPR2 [2]): 350 ± 120 nM; FPR2 desensitization / block of agonist-induced Ca2+ mobilization, in words (human FPR2 [4]; FPR2-HL60 cells, WKYMVM): able to induce desensitization; FPR1 desensitization / inhibition of fMLF-induced Ca2+ mobilization, in words (human FPR1 [6]; FPR1-HL60 cells, fMLF): able to induce FPR1 desensitization; Ca+2 mobilization FPR1-HL60 max. inhibition (human FPR1 [6]; desensitization, pretreatment, then fMLF 5 nM): 85%
N#Cc1ccc(C[C@@H](NC(=O)Nc2ccc(O)cc2)C(=O)NCC2(c3ccccc3)CC2)cc1 [(R)-24, (R)-3-(4-Cyanophenyl)-2-[3-(4-hydroxyphenyl)ureido]-N-[(1-phenylcyclopropyl)methyl]propanamide] | – | > 100000 | – | – | – | – | – | –
CCCCOc1ccc(C(=O)NN2C(=O)c3ccccc3NC2c2ccc(O)cc2)cc1 (stereo not drawn) [Compound 6, Quin C7] | – | – | – | – | – | – | – | inhibition of Ca2+ flux induced by WKYMVm (FPR2 [7]; FPR2 agonist WKYMVm): inhibited; activation of Ca2+ flux (FPR2 [7]; FPR2 transfected cells): did not activate Ca^2+ flux; inhibition of chemotaxis induced by WKYMVm (FPR2 [8]): inhibited; arachidonic acid-induced ear edema (ear edema): inhibited arachidonic acid-induced ear edema; Ki (FPR2 [9]): 6700 nM
CCCCOc1ccc(C(=O)NN2C(=O)c3ccccc3NC2c2ccc(OC)cc2)cc1 (stereo not drawn) [Quin C1, reference compound] | – | – | – | – | statistically significant reduction in ROS production | – | – | IC50 (FPR2 [10]): 40 nM
